High-throughput results: PubChem BioAssay, Broad Institute
IDH1 mut inh: IDH1 R132H (human) inhibition. O75874. inhibition, % at 10 µM. IDH1 R132H reductase, diaphorase/resazurin fluorescence, 60 min. hit rate 0.18% among 70,000; in the data active = inhibition above about 34%; inconclusive = no clear call, values can overlap the other calls; inactive = below about 11%
KDM4C inh: inhibitors of human demethylase GASC-1 KDM4C | inhibition, % at 12.5 µM | Q9H3R0 | hit rate 0.15% among 96,000 | GST-KDM4C 2-372, H3K9me3 peptide, LANCE TR-FRET | AID 720574;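 active = mean replicate inhibition above about 25%, with at least 55% of replicates also reaching it, limit read from the data, passing the limit was not always enough; inconclusive = only one of those two conditions met; inactive = neither condition met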
Target sequence (Q9H3R0 2-372 limits assumed): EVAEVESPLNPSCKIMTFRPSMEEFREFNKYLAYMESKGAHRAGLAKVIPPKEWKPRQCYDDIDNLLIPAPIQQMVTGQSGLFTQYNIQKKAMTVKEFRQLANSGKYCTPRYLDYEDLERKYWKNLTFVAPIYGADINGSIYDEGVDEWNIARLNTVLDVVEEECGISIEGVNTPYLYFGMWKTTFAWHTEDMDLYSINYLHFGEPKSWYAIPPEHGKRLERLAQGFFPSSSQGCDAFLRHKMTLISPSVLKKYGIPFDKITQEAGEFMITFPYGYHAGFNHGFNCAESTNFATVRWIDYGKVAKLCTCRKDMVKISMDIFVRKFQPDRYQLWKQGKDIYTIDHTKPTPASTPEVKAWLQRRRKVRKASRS
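reagent = H3K9me3 peptide substrate, Fe(II), 2-oxoglutarate | system = GST-tagged GASC-1 (JMJD2C) catalytic fragment, aa 2-372 | amount = enzyme final amount 10 nM | read-out = Fall in 671/618 emission ratio as inhibition | medium = HEPES buffer, pH 7.5, plus ascorbate | schedule = 30 min reaction, 60 min detection, RT | measured by = LANCE TR-FRET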
T cruzi growth-1: blocks T. cruzi growth in NIH3T3 culture. T. cruzi beta-gal in NIH3T3, GalScreen luminescence, 90 h. AID 624255. hit rate 5.9% among 77,000. inhibition, % at 8.34 µM;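 active = mean inhibition above about 93%, with at least 55% of replicates each passing it, limit read from the data, passing the limit was not always enough; inconclusive = only one of those two conditions holds; inactive = neither condition holds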
Pf Dd2 inh: inhibitors of Plasmodium falciparum Dd2 growth. P. falciparum Dd2 growth, SYBR Green, 72 h; active compounds read low. activity change, % at 10 µM. hit rate 2.3% among 94,000. AID 1159554; in the data active = activity change below about -80%; inconclusive = no clear call, values can overlap the other calls
T cruzi growth-2: inhibitors of T. cruzi proliferation | shares compounds with T cruzi growth-1 | T. cruzi beta-gal in NIH3T3, GalScreen luminescence, 90 h | inhibition, % at 8.35 µM | hit rate 72% among 5,600 | AID 651739;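 active = mean replicate inhibition above about 95% and at least 55% of replicates individually reaching it, limit read from the data; inconclusive = only one of the two criteria is met; inactive = neither criterion is met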
T cruzi growth-3: blocks T. cruzi growth in NIH3T3 host cells | shares compounds with T cruzi growth-1 | T. cruzi beta-gal in NIH3T3, GalScreen luminescence, 90 h | inhibition, % at 2.09 µM | hit rate 21% among 5,600;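 active = mean inhibition above about 95%, with at least 55% of replicates also reaching it, limit read from the data; inconclusive = meets just one of the two conditions; inactive = meets neither condition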
NIH3T3 tox: cytotoxicity in mouse NIH/3T3 fibroblasts | cytotoxicity (signal decrease), % at 8.35 µM | NIH/3T3 viability, CellTiter-Glo ATP luminescence, 90 h | shares compounds with T cruzi growth-1 | hit rate 14% among 5,600;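 active = mean signal decrease across replicates above about 35% based on untreated-well scatter, with enough replicates individually passing, limit read from the data; inconclusive = no rule stated though some were filed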
3T3 cytotox 2: cytotoxicity in mouse NIH/3T3 fibroblasts. inhibition, % at 24.9 µM. AID 651744. hit rate 56% among 5,600. NIH/3T3 viability, CellTiter-Glo ATP luminescence, 90 h. shares compounds with T cruzi growth-1;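 active = mean loss of cell viability signal at or above a set limit, and enough replicates individually reaching it; inconclusive = meets only the mean limit or only the replicate share; inactive = meets neither condition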
A number is an active result; . = inactive; ? = inconclusive; / = no result given. Shown are actives, neighbours in structure and some others; about 5.8% of the full set was active somewhere.

SMILES | IDH1 mut inh | KDM4C inh | T cruzi growth-1 | Pf Dd2 inh | T cruzi growth-2 | T cruzi growth-3 | NIH3T3 tox | 3T3 cytotox 2
CCCC#Cc1ccc2c(c1)O[C@@H](CN(C)C(=O)NCCC)[C@H](C)CN([C@H](C)CO)S2(=O)=O | . | . | . | . | / | / | / | /
CCS(=O)(=O)Nc1ccc2c(c1)C(=O)N(C)[C@@H]1CC[C@H](CC(=O)N3CCN(C)CC3)O[C@H]1CO2 | / | . | . | . | / | / | / | /
C[C@H](CO)N1C[C@H](C)[C@@H](CN(C)C(=O)Nc2cccc3ccccc23)OCCCC[C@H](C)Oc2ccc(NS(=O)(=O)c3ccc(F)cc3)cc2C1=O | / | . | 105 | . | 106 | ? | . | .
O=C(NC1CCCC1)N1CC(=O)N2[C@@H](CO)[C@H](c3ccc(/C=C/c4ccccc4)cc3)[C@@H]2C1 | / | . | / | . | / | / | / | /
O=C(C[C@@H]1CC[C@@H]2[C@H](COC[C@H](O)CN2C(=O)Nc2ccc3c(c2)OCO3)O1)N1CCN(c2ccccc2)CC1 | / | . | / | . | / | / | / | /
CCC(=O)N(C)C[C@@H]1Oc2cc(C#CCC3CCCC3)ccc2S(=O)(=O)N([C@H](C)CO)C[C@H]1C | . | . | . | . | / | / | / | /
C/C=C/c1ccc([C@H]2[C@@H](CO)N(c3nc(CC)cs3)[C@H]2C#N)cc1 | / | . | 100.8 | . | . | . | . | 25.6
C[C@@H]1CN([C@@H](C)CO)C(=O)c2cc(/C=C/c3ccccc3)cnc2O[C@@H]1CN(C)C(=O)Nc1ccccc1F | . | . | 109 | . | . | . | . | 24
O=C(C[C@H]1CC[C@@H](NC(=O)c2ccc3c(c2)OCO3)[C@H](CO)O1)NCc1ccc(Cl)cc1 | . | . | . | . | / | / | / | /
COc1ccc(-c2ccc3c(c2)[C@@H]2[C@@H](CCN2C(=O)c2ccc(F)cc2)[C@@H](CO)N3C)cc1 | / | . | . | . | / | / | / | /
C[C@H]1CCCCO[C@@H](CN(C)Cc2ccc(C(F)(F)F)cc2)[C@@H](C)CN([C@@H](C)CO)C(=O)c2cc(NC(=O)Nc3cccc4ccccc34)ccc2O1 | / | . | ? | . | 108 | 108 | . | .
C/C=C/c1ccc2c(c1)O[C@@H](CN(C)CC1CCCCC1)[C@@H](C)CN([C@@H](C)CO)S2(=O)=O | . | . | . | . | / | / | / | /
CCCN(C)C[C@H]1OCCCC[C@@H](C)Oc2ccc(NC(=O)Nc3ccc(F)cc3)cc2C(=O)N([C@H](C)CO)C[C@@H]1C | / | . | 100 | . | 101 | . | . | .
C[C@H](CO)N1C[C@H](C)[C@H](CN(C)C(=O)Cc2ccccc2)Oc2cc(C#Cc3ccccc3F)ccc2S1(=O)=O | . | . | 127 | . | 95 | . | . | ?
CN(C)CC(=O)N[C@@H]1CC[C@H](CCNC(=O)C2CCC2)O[C@@H]1CO | . | . | / | . | / | / | / | /
CO[C@@H](CN(C)S(=O)(=O)c1cccc(Cl)c1)[C@@H](C)CN([C@H](C)CO)S(=O)(=O)c1cccc(Cl)c1 | . | . | . | . | / | / | / | /
COc1ccc(S(=O)(=O)Nc2ccc3c(c2)C(=O)N([C@@H](C)CO)C[C@@H](C)[C@@H](CN(C)C(=O)Nc2ccc(F)cc2)OCCCC[C@@H](C)O3)cc1 | . | . | . | . | / | / | / | /
COc1ccc(CN2CC3(CN(C(=O)C4CCC4)C3)c3c(n(C)c4cc(OC)ccc34)[C@H]2CO)cc1 | / | . | / | . | / | / | / | /
CC(C)C#Cc1ccc2c(c1)O[C@@H](CN(C)C(=O)C1CCCCC1)[C@@H](C)CN([C@@H](C)CO)S2(=O)=O | / | . | ? | . | 102.3 | . | . | 106.9
CC(C)CC#Cc1ccc2c(c1)O[C@@H](CN(C)Cc1ccccc1)[C@@H](C)CN([C@@H](C)CO)S2(=O)=O | . | . | 125.3 | . | 96.3 | 109.5 | . | 105.7
C[C@H](CO)N1C[C@H](C)[C@@H](CN(C)S(=O)(=O)c2ccc(F)cc2)Oc2c(NC(=O)Nc3ccc(C(F)(F)F)cc3)cccc2C1=O | . | . | / | . | / | / | / | /
COc1ccccc1-c1cnc2c(c1)C(=O)N([C@H](C)CO)C[C@H](C)[C@@H](CN(C)Cc1cccc(F)c1)O2 | . | . | ? | . | 102 | . | . | 42
O=C(Cc1ccccn1)N[C@@H]1C=C[C@H](CC(=O)N2CCCCC2)O[C@@H]1CO | . | / | . | . | / | / | / | /
O=C(C[C@@H]1C[C@H]2c3cc(NC(=O)CC4CC4)ccc3O[C@H]2[C@H](CO)O1)NCc1cccnc1 | . | . | 109 | . | . | . | . | .
C[C@@H]1CN([C@@H](C)CO)C(=O)Cc2cc(NC(=O)Nc3ccc4c(c3)OCO4)ccc2O[C@@H]1CN(C)Cc1ccc(Oc2ccccc2)cc1 | / | . | . | . | / | / | / | /
SMILES | IDH1 mut inh | KDM4C inh | T cruzi growth-1 | Pf Dd2 inh | T cruzi growth-2 | T cruzi growth-3 | NIH3T3 tox | 3T3 cytotox 2
Cc1ccc(S(=O)(=O)N[C@@H]2CC[C@H](CC(=O)NCCN3CCCCC3)O[C@H]2CO)cc1 | . | . | . | . | / | / | / | /
CC(C)CC#Cc1ccc2c(c1)O[C@@H](CN(C)CC1CC1)[C@@H](C)CN([C@@H](C)CO)S2(=O)=O | . | . | 111.5 | . | 109.8 | . | . | 103.5
COCC(=O)Nc1ccc2c(c1)C(=O)N(C)C[C@H](OC)[C@H](C)CN(CC1CC1)[C@H](C)CO2 | . | . | / | / | / | / | / | /
C/C=C/c1ccc2c(c1)O[C@@H](CN(C)Cc1ccccc1F)[C@@H](C)CN([C@@H](C)CO)S2(=O)=O | . | . | . | . | / | / | / | /
CN(C)CC(=O)Nc1ccc2c(c1)[C@@H]1C[C@H](CC(=O)N3CCN(C)CC3)O[C@@H](CO)[C@@H]1O2 | . | . | . | . | / | / | / | /
CC(C)(O)C#Cc1ccc([C@H]2[C@H]3CN(Cc4ccccc4F)CCCCN3[C@H]2CO)cc1 | / | . | . | . | / | / | / | /
C[C@@H]1CN([C@H](C)CO)C(=O)c2cc(NC(=O)Nc3cccc4ccccc34)ccc2O[C@@H]1CN(C)Cc1ccc(Oc2ccccc2)cc1 | . | . | 116.6 | . | 101.3 | . | 40.8 | ?
COc1ccc(S(=O)(=O)N2CC[C@H]3[C@@H](CO)N(C)c4ccc(C5=CCCCC5)cc4[C@H]32)cc1 | / | . | ? | . | . | 108 | . | 70
CC(C)CC#Cc1ccc2c(c1)O[C@@H](CN(C)C(=O)c1ccncc1)[C@H](C)CN([C@@H](C)CO)S2(=O)=O | . | . | . | . | / | / | / | /
COc1ccccc1-c1ccc2c(c1)O[C@@H](CN(C)S(=O)(=O)c1ccc(F)cc1)[C@H](C)CN([C@H](C)CO)S2(=O)=O | . | . | . | . | / | / | / | /
O=C(c1cccc(F)c1)N1CCCCN2[C@@H](CO)[C@H](c3ccc(-c4ccncc4)cc3)[C@@H]2C1 | / | . | 109 | . | 101 | . | . | 47
